# Bioassay records as filed in PubChem.
# Compounds with a hit are over-represented: about 11% of the library has one in this group of screens.
# WT yeast gro inh: growth inhibition of WT yeast, mitochondrial fusion screen; mitochondrial fusion phenotypic screen, WT strain; 2.1% of 190,000 active; inhibition, % at 10 µM; AID 1362; in the data active = inhibition above about 58%; tested in S. cerevisiae
# G6PDH counter: inhibits Leuconostoc G6PDH, flagging false hits in G6PDH-based assays | Purified L. mesenteroides G6PDH, diaphorase/resazurin coupled fluorescence, 45 min | inhibition, % at 5 µM | 0.12% of 200,000 active | AID 1020
# Diaph act CS: counter-screen for diaphorase-based assays: diaphorase activators and chemical reducers; AID 1229; 0.005% of 190,000 active; activation factor at 20 µM; Diaphorase/resazurin coupled assay, resorufin fluorescence, 16 min; stronger effect = higher value; 1 = vehicle wells, 0 = NADH-free wells;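 active = diaphorase activity raised at least twofold by the compound at 20 µM; inactive = activation factor below 2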
#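 Test system: Clostridium kluyveri diaphorase, purified enzyme. Buffer or medium: 50 mM HEPES pH 7.4 buffer plus MgCl2 and Tween 20. Also added: 0.114 mM NADH and 0.1 mM resazurin, final amounts. Dosing: compound 20 µM once, DMSO 1%. Schedule: 16 min enzyme reaction, ambient temperature. Detection: fluorescence of resorufin, 544 nm excitation, 590 nm emission.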
# Diaph inh CS: inhibits diaphorase or chemically oxidizes, flagging diaphorase assay artifacts; diaphorase resazurin-to-resorufin fluorescence, NADH, 16 min; bacterial (C. kluyveri) enzyme, not human; 0.69% of 190,000 active; inhibition, % at 20 µM; AID 1217;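 active = primary screen inhibition at 20 µM above a set limit, cut at about 50% in these data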;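 note: plate controls were DMSO with full reaction for no effect and wells lacking NADH for full effect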
#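 Test system: Clostridium kluyveri diaphorase enzyme / Quantity: diaphorase at 0.14 U/mL in enzyme working solution / Incubation: 16-min room-temperature incubation before reading / Benchmarks: NADH-free wells as positive control, DMSO-only neutral wells / Signal: resorufin fluorescence 544/590 nm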
# L major viab: inhibitors of Leishmania major promastigote growth | Leishmania major promastigotes, resazurin fluorescence viability | inhibition, % at 10 µM | 9% of 200,000 active | AID 1063;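 note: promastigotes grown with compound for 44 hours at 28 °C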
# The depositor's hits bear a star. Cut-off read from the data, not from the text of the source, unless noted: active = inhibition above about 50%; inactive = the rest.
SMILES,WT yeast gro inh,G6PDH counter,Diaph act CS,Diaph inh CS,L major viab
CCN(CC)CCC(=O)c1ccc(F)cc1,10,1,0.9,8,80*
COc1ccc(-c2nc(-c3ccccc3)[nH]c(=O)c2C#N)cc1,80*,-6,0.9,13,-11
COc1ccc([N+](=O)[O-])cc1NC(=O)c1ccco1,4,8,0.9,14,6
C/C(=N\NC(=O)c1c(Br)c(C)nn1C)c1ccc(NC(=O)C(C)Oc2ccc(Cl)cc2C)cc1 (centres undefined),13,2,0.9,10,98*
Cc1[nH][nH]c(=O)c1C(c1c(C)[nH][nH]c1=O)c1cn(Cc2ccc(F)cc2)c2ccccc12,14,26,0.6,45,99*
Cc1cccc(N(C)C(=S)Oc2ccc3ccccc3c2)c1,62*,11,0.9,10,-2
CCn1c(SCC(=O)Nc2ccc(N(C)C)cc2)nnc1-c1cccc(C)c1,7,-2,0.8,19,5
COc1cccc(Nc2nc(-c3sc(NC(=O)CC(C)C)nc3C)cs2)c1,1,1,0.7,26,81*
COc1cccc(/C=N/NC(=O)c2cc(-c3cccn3C)n[nH]2)c1O,9,7,0.8,22,98*
CC(C)(C)C(=O)NC(=S)NNC(=O)c1sc2ccccc2c1Cl,75*,-8,0.8,24,24
O=C(NC(=S)Nc1ccc(N2CCOCC2)c(Cl)c1)C(c1ccccc1)c1ccccc1,24,3,0.8,15,13
O=C(Nc1ncc(Cc2ccc(Cl)cc2Cl)s1)c1ccc([N+](=O)[O-])cc1,8,-2,0.9,8,53*
c1ccc(-c2csc(=Nc3cccnc3)n2CC2CCCO2)cc1 (centres undefined),-6,0,0.9,14,6
CCc1ccc2[nH]c(=O)c(C(c3nnnn3Cc3ccc(OC)cc3)N3CCOCC3)cc2c1 (centres undefined),5,-4,0.8,23,4
COc1ccc(NC(=O)c2ccc3c(c2)NC(=O)CO3)cc1OC,-13,0,1,1,6
CCCN1CCN(C(=S)Nc2ccc(SC(F)F)cc2)CC1,9,7,0.9,6,90*
CCOC(=O)C1CCN(C(=O)C(C)c2ccc([N+](=O)[O-])cc2)CC1 (centres undefined),-4,4,0.9,9,-7
CCN1CC2=C(OC(N)=C(C#N)C2c2cccs2)/C(=C/c2cccs2)C1 (centres undefined),-5,-11,0.7,34,33
CC(CNC(=O)C(C)C)NC(=O)C(C)C (centres undefined),-28,3,1,4,2
CCN1CCN(c2nc(-c3ccccn3)nc3ccccc23)CC1,9,12,1.2,-25,17
CC(=O)C1C(c2ccc(F)cc2)C2C(C)=NN=C2CC1(C)O (centres undefined),1,16,0.9,10,-3
Clc1cc(NCc2cccs2)ccc1N1CCOCC1,13,-3,0.8,22,1
Cc1cc2oc(=O)cc(Cn3nnc(-c4ccc(Cl)cc4)n3)c2cc1C(C)C,13,4,0.9,7,14
O=C(O)CCSc1nc(C(F)(F)F)cc(=O)n1-c1ccccc1,-2,-10,0.7,27,-8
COc1cc(/C=C/C(=O)c2ccccc2O)cc(OC)c1OC,1,8,1,1,13
SMILES,WT yeast gro inh,G6PDH counter,Diaph act CS,Diaph inh CS,L major viab
CC(C)(/C=N/NC(=O)CSCc1ccccc1Cl)CCC#N,3,8,0.9,9,-3
CN1CCN(C(=O)c2cc(-c3ccccc3)on2)CC1,-8,0,0.9,10,70*
CCN(CC)S(=O)(=O)c1cc([N+](=O)[O-])ccc1NNC(=O)Nc1ccccc1OC,3,-1,0.8,16,80*
O=C1OCC(CO)(CO)N=C1NNc1cc(Cl)ccc1Cl,49,1,0.9,11,97*
Cc1ccc(-c2cc(-c3ccccc3)c(C#N)c(N)n2)o1,65*,-17,0.7,34,15
CC1CCN(CC(=O)Nc2cccc(C(=O)Nc3cccc(C(F)(F)F)c3)c2)CC1,15,-1,0.9,14,82*
COC(=O)C1CCN(CCCOc2ccc(CN3CCN(c4ccc([N+](=O)[O-])cc4)CC3)cc2)CC1,42,8,1.1,-15,95*
O=C(Nc1nccs1)c1cc(-c2ccccc2)nc2ccccc12,31,3,0.8,21,90*
S=C(NCCc1ccccc1)NC1CCC(NC(=S)NCCc2ccccc2)CC1 (centres undefined),-30,6,1.1,-5,-5
OCC1CCCN(C2CCN(Cc3nc(Cc4cccc(C(F)(F)F)c4)no3)CC2)C1 (centres undefined),-7,9,0.9,10,89*
CCOC(=O)Cn1cc(/C=N/NC(=O)c2ccc(C#N)cc2F)c2ccccc21,-44,-3,0.9,13,-4
Cc1ccc(Nc2nc(N)c([N+](=O)[O-])c(NCc3ccco3)n2)cc1C,72*,6,0.8,22,70*
O=C(CCN1CCCCC1)NNC(=S)NC(=O)c1ccc(Br)cc1,11,4,0.7,34,75*
COc1ccccc1Nc1nc(-c2sc(NC(=O)CC(C)C)nc2C)cs1,3,0,1,2,67*
COc1ccc(CCc2nnc(CCC(=O)N(C)Cc3ccncc3C)o2)cc1,2,4,1.1,-13,1
CN(CCCOc1ccccc1Br)Cc1ccccc1,6,15,1,0,18
CCn1c(NC(=O)c2ccc(C)cc2)c2ccccc2nc1=O,-18,-12,1,-4,77*
Cc1cccc(N2CCN(C(=O)c3ccc(NS(=O)(=O)c4c(C)noc4C)cc3)CC2)c1C,16,24,0.7,30,97*
CCNC(=S)N(Cc1cc2cccc(C)c2[nH]c1=O)C1CCCC1,-1,16,0.8,18,97*
O=C(NCc1ccccc1Cl)c1ccc(Cn2cc(C(F)(F)F)ccc2=O)cc1,-3,5,0.8,18,-4
CSCCC(NS(=O)(=O)c1ccc(Cl)cc1)C(=O)OCc1c(Cl)cccc1Cl (centres undefined),53,6,0.8,16,99*
COc1cccc(C2NC(=O)c3ccccc3O2)c1OCc1ccccc1F (centres undefined),-6,4,0.8,24,84*
COC(=O)c1c(C(=O)OC)c2ccncn2c1Cl,-3,13,0.9,10,-1
Nc1ccccc1C#CCCCCO,-6,11,1,-2,-4
